12 compounds from ChEMBL document CHEMBL1144572, “Synthesis and biological evaluation of gamma-aminophosphonates as potent, subtype-selective sphingosine 1-phosphate receptor agonists and antagonists” (Bioorg Med Chem, 2007) can be followed below.

The source made the active and inactive calls. The rule behind the calls is not given here.

Assay [1] concerns the target T1, Sphingosine 1-phosphate receptor 5 (Homo sapiens, UniProt Q9H228). The assay can be described thus: Activity at human S1P5 receptor expressed in HEK293T cells by [35S]GTP-gamma-S binding assay. The assay is classed as functional, cell-based, HEK-293T. An outline of the steps: (§1)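 Individual human S1P receptor subtypes and individual G protein subunits forced into expression in HEK293T cells; receptor-dependent [γ-35S]GTP binding measured in vitro. EC50 in nM as the mean of at least three experiments.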

In assay [2] the target is T2, Sphingosine 1-phosphate receptor 2 (Homo sapiens, UniProt O95136). Briefly: Activity at human S1P2 receptor expressed in HEK293T cells by [35S]GTP-gamma-S binding assay. Format: functional, cell-based, HEK-293T. The conditions noted are these: for Activity: HEK-293T. An outline of the steps: as §1
Assay [3] has as its target T3, Sphingosine 1-phosphate receptor 3 (Homo sapiens, UniProt Q99500). Briefly: Activity at human S1P3 receptor expressed in HEK293T cells by [35S]GTP-gamma-S binding assay. Format: functional, cell-based, HEK-293T. The conditions noted are these: for Activity: HEK-293T. An outline of the steps:
as §1

Assay [4] addresses T1, Sphingosine 1-phosphate receptor 5. The assay can be described thus: Efficacy at human S1P5 receptor expressed in HEK293T cells relative to S1P. Particulars: HEK-293T. Format: functional, cell-based. An outline of the steps: (§2)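 Individual human S1P receptor subtypes co-expressed with individual G protein subunits in HEK293T cells; [γ-35S]GTP binding. Emax normalized to the maximal activation by endogenous S1P at each receptor.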

Assay [5] has as its target T2, Sphingosine 1-phosphate receptor 2. Briefly: Efficacy at human S1P2 receptor expressed in HEK293T cells relative to S1P. Format: functional, cell-based. Particulars: HEK-293T. An outline of the steps:
as §2

In assay [6] the target is T3, Sphingosine 1-phosphate receptor 3. Briefly: Efficacy at human S1P3 receptor expressed in HEK293T cells relative to S1P. Format: functional, cell-based. The conditions noted are these: HEK-293T. An outline of the steps:
as §2

In assay [7] the target is T4, Sphingosine 1-phosphate receptor 4 (Homo sapiens) (UniProt O95977).
T4 sequence (whole entry): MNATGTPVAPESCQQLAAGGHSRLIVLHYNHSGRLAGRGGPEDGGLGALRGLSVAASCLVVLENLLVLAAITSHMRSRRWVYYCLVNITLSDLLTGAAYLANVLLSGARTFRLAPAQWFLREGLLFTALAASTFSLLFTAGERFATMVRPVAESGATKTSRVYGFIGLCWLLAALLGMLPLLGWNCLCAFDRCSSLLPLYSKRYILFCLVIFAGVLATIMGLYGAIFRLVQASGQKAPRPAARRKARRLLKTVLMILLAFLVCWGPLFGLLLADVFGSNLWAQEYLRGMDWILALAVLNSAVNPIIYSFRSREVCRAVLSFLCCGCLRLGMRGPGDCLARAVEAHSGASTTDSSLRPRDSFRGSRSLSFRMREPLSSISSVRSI
Briefly: Efficacy at human S1P4 receptor expressed in HEK293T cells relative to S1P. The assay is classed as functional, cell-based. Particulars: HEK-293T. An outline of the steps:
as §2

For assay [8], the target named is T5, Sphingosine 1-phosphate receptor 1 (Homo sapiens, UniProt P21453). The assay can be described thus: Activity at human S1P1 receptor expressed in HEK293T cells by [35S]GTP-gamma-S binding assay. Format: functional, cell-based, HEK-293T. The conditions noted are these: for Activity: HEK-293T. An outline of the steps: as §1
The target of assay [9] is T6, Sphingosine 1-phosphate receptor 4 (Homo sapiens, UniProt O95977).
T6 sequence (O95977 whole entry): T4 sequence (whole entry)
The assay can be described thus: Activity at human S1P4 receptor expressed in HEK293T cells by [35S]GTP-gamma-S binding assay. The assay is classed as functional, cell-based, HEK-293T. An outline of the steps: as §1

The target of assay [10] is T5, Sphingosine 1-phosphate receptor 1. The assay can be described thus: Efficacy at human S1P1 receptor expressed in HEK293T cells relative to S1P. The assay is classed as functional, cell-based. The conditions noted are these: HEK-293T. An outline of the steps: as §2
The test system of assay [11] is Mus musculus. Briefly: Effect on vascular permeability in C57BL/6 mouse assessed as capillary leakage in lung at 25 mg/kg by Evans blue extravasation assay. Format: functional, organism-based. Also noted: dose 25 mg/kg. An outline of the steps:
(§3)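 C57BL/6 mice given compound (25 mg/kg) or vehicle (2% hydroxypropyl β-cyclodextrin) two hours before 2% Evans blue dye (20 mg/kg) via jugular vein. Tissues harvested 30 min later. Dye extracted into formamide, read spectrometrically and quantified against a standard curve. n = 4 per group, mean ± SE, compared with vehicle.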

Assay [12] relates to Mus musculus. The assay can be described thus: Effect on vascular permeability in C57BL/6 mouse assessed as capillary leakage in kidney at 25 mg/kg by Evans blue extravasation assay. Format: functional, organism-based. Further details: dose 25 mg/kg. An outline of the steps: as §3
Assay [13] addresses T5, Sphingosine 1-phosphate receptor 1. The assay can be described thus: Displacement of [32P]S1P from human S1P1 receptor expressed in HEK293T cells. Format: cell-based, HEK-293T.
Assay [14] relates to Mus musculus. Briefly: Inhibition of VPC44152-evoked lymphopenia in mouse at 22 mg/kg. The assay is classed as functional, organism-based. Also noted: dose 22 mg/kg.
Assay [15] concerns the target T3, Sphingosine 1-phosphate receptor 3. The assay can be described thus: Displacement of [32P]S1P from human S1P3 receptor expressed in HEK293T cells. The assay is classed as cell-based, HEK-293T.

T3 sequence (Q99500 whole entry): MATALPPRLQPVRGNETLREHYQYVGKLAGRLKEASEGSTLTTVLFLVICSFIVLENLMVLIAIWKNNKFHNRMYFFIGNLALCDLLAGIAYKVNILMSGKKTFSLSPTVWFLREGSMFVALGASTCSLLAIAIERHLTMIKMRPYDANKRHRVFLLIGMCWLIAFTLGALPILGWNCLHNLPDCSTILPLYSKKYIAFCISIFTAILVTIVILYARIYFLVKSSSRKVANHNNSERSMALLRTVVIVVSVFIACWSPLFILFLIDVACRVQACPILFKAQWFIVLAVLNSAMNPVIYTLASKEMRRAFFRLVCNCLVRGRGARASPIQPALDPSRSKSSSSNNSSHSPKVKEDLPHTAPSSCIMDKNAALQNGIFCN
T2 sequence (O95136 whole entry): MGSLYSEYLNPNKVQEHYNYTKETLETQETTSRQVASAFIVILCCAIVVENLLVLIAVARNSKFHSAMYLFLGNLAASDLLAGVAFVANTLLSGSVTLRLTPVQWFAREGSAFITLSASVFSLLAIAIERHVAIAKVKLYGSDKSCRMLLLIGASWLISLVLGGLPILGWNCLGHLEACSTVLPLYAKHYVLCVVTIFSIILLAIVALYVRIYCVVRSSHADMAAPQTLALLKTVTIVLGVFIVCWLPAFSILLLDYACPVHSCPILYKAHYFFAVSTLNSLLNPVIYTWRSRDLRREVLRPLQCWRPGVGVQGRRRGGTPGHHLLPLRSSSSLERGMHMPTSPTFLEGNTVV
T1 sequence (Q9H228 whole entry): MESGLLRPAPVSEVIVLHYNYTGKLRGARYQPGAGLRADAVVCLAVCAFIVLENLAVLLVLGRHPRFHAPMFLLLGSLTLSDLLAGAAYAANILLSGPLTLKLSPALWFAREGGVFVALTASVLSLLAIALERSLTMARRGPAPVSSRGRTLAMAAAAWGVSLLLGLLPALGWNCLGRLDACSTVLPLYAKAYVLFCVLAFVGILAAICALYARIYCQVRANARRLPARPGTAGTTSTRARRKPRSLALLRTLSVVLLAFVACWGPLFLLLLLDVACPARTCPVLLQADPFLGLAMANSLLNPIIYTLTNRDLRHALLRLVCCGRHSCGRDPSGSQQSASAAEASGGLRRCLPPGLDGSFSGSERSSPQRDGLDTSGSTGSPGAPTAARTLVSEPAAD
T5 sequence (P21453 whole entry): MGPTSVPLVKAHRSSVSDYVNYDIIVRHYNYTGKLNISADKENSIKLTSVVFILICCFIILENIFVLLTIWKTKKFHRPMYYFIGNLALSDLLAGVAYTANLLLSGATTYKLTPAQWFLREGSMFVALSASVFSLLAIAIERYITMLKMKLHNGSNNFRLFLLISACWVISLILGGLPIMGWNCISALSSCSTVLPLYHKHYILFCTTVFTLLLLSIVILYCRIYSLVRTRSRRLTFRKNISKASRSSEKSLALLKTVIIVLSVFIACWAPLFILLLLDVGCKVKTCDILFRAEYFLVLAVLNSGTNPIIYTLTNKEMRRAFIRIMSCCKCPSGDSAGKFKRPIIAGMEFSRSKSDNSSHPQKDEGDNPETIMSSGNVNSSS

`CCCCCCCCc1ccc(OC[C@H](N)CCP(=O)(O)O)cc1`: the EC50 was found to be 47 nM in assay [1]; 530 nM in [2]; 100 nM in assay [3]; 140 nM in [8]; 150 nM in assay [9]. The ECmax was found to be 0.5 in [4], 0.5 in assay [5], 0.53 in assay [6] and 0.9 in assay [7].

As for `CCCCCCCCc1ccc(NC(=O)[C@@H](N)CCP(=O)(O)O)cc1`, the result in assay [2] and in assay [10] was inactive. In addition, the concentration giving a half-maximal response (EC50) in [3] was found to be 15000 nM; in assay [8], 1200 nM. Also, the figures for the ECmax in [5] and in assay [6] were 0 and 0.3, respectively.

As for `CCCCCCCCc1cccc(NC[C@H](N)CCP(=O)(O)O)c1`, the EC50 worked out at 41 nM in [1], 30 nM in [8] and 340 nM in [9]. Also, the result in assay [2] and in [3] was inactive. In addition, the ECmax in assay [4] was 0.61; in assay [5], 0; in assay [6], 0; in assay [7], 1.18.

In the case of `CCCCCCCCc1ccc(NC(=O)[C@H](N)CCP(=O)(O)O)cc1`, the half-maximal effective concentration (EC50) in assay [1] came to 76 nM; in [3], 270 nM; in [8], 27 nM; in [9], 2300 nM. The result in assay [2] was inactive. Moreover, the ECmax is 0.64 in assay [4], 0 in assay [5], 0.38 in assay [6] and 0.8 in [7].

Take `CCCCCCCCc1ccc(OC[C@@H](N)CCP(=O)(O)O)cc1`: the half-maximal effective concentration (EC50) in assay [1] is 31 nM; in assay [8] it was 68 nM; in assay [9], 147 nM. The result in assay [2] and in assay [3] was inactive. Moreover, the ECmax in assay [4] worked out at 0.41; in assay [5] it was 0; in assay [6], 0; in assay [7], 0.71.

On to `CCCCCCCCCCc1ccc(NC(=O)[C@H](N)CC(F)P(=O)(O)O)cc1` (stereo partly drawn), for which the figures for the EC50 in [2], in assay [3] and in assay [8] were 490 nM, 23 nM and 2.1 nM, respectively. In addition, the ECmax in assay [5] was 0.47; in [6], 0.96.

Regarding `CCCCCCCc1cccc(NC(=O)[C@H](N)CCP(=O)(O)O)c1`, the outcome in assay [3] and in [8] was inactive. In [6], this compound registered an ECmax of 0.

As to `CCCCCCCCc1ccc(CCC(N)(CO)COP(=O)(O)O)cc1` (stereo not drawn), the result in [2] was inactive. The ECmax stood at 0.56 in [4], 0 in assay [5], 0.5 in assay [6] and 0.9 in assay [7]. In assay [9], this compound yielded an EC50 of 4 nM.

Consider `CCCCCCCCc1ccc(OC[C@@H](O)CCP(=O)(O)O)cc1`, for which the outcome in assay [1] (HEK-293T), in [2] and in assay [3] was inactive. Also, the ECmax in assay [4] was found to be 0; in assay [5], 0; in assay [6], 0; in [7] it was 0.45. For the same compound, the EC50 in assay [8] amounted to 33 nM; in [9] it was 440000 nM.

Take `CCCCCCCCc1cccc(NC(=O)[C@H](N)CCP(=O)(O)O)c1`: the results for the EC50 in assay [1] and in [9] were 33 nM and 6100 nM, respectively. Further, the result in the assay with Mus musculus [11], in the assay on Mus musculus [12] and in the assay with Mus musculus [14] was Active. Further, the outcome in assay [2], in assay [3] and in [8] was inactive. The ECmax in assay [4] came out at 0.73; in [5], 0; in [6], 0; in [7], 1.42. Also, the results for the Ki in assay [13] and in assay [15] were 30 nM and 300 nM, respectively.

`CCCCCCCCc1cccc(NC(=O)[C@@H](N)CCP(=O)(O)O)c1`: the outcome in assay [2], in assay [3] and in assay [8] was inactive. Further, the ECmax in assay [5] and in assay [6] was 0 in each case.

For `CCCCCCCCCCc1ccc(NC(=O)[C@H](N)CCP(=O)(O)O)cc1`, the EC50 in assay [1] came out at 30 nM; in assay [2] it was 270 nM; in assay [3], 43 nM; in [8], 3.6 nM; in assay [9] it was 230 nM. Besides, the ECmax in assay [4] is 0.77; in [5], 0.5; in assay [6], 0.88; in [7], 0.67.
